Assay outcomes as filed in PubChem BioAssay.
Hits are enriched below; roughly 2.7% of the tested compounds scored in any of these assays.
RBBP9 inhibitor: inhibitors of human serine hydrolase RBBP9; inhibition, % at 7.94 µM; AID 1515; recombinant RBBP9, FP-Rh probe fluorescence polarization; O75884; 0.2% of 220,000 active;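 active means inhibition above the campaign mean of all tested compounds plus 3 SD, cut at about 14% in these data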;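 further: plate controls were DMSO wells with RBBP9 for no effect and wells lacking RBBP9 protein for full effect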
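System: RBBP9 protein / Buffer or medium: Tris/NaCl buffer pH 8.0 with 0.1% Pluronic / Probe or stimulus: Serine-hydrolase probe FP-Rh, 375 nM pre-mixing / Dosing: 7.94 µM single dose, 0.794% DMSO / Times: enzyme-compound preincubation 30 min, then probe labeling 45 min, 25 °C / Technique: fluorescence polarization (mP), excitation 525 nm, emission 598 nm / Replication: singlicate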
PAD4 inh: blocks human protein arginine deiminase 4; 0.41% of 330,000 active; Q9UM07; inhibition, % at 6.36 µM; AID 485272; recombinant PAD4, RCA probe fluorescence polarization;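 active means percent inhibition above a cutoff equal to the mean of all tested compounds plus 3 SD, cut at about 15% in these data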;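 further: 0% = PAD4 with RCA probe and DMSO and 100% = probe without PAD4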
GSTO1 inh: GSTO1 inhibition, counter-screen for RBBP9 inhibitors; 1.1% of 300,000 active; inhibition, % at 5.96 µM; recombinant GSTO1, activity-based probe fluorescence polarization; P78417;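 active means inhibition above the campaign mean inhibition plus 3 SD, cut at about 35% in these data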;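 further: 0% = GSTO1-1 with DMSO and 100% = wells lacking GSTO1-1 enzyme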
PRMT1 inh: inhibitors of human PRMT1 | AID 652257 | recombinant PRMT1, activity-based probe fluorescence polarization | inhibition, % at 2.79 µM | 1.3% of 370,000 active | Q99873;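 active means inhibition above about 21% made by adding two undisclosed values, limit read from the data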
SIAE primary: human SIAE inhibition, primary screen; Q9HAT2; SIAE FP-Rh probe binding, fluorescence polarization; inhibition, % at 9.66 µM; 0.69% of 370,000 active;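 active means inhibition above a cutoff: mean of compounds within the control limits plus 3 SD of those, cut at about 17% in these data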;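 further: 0% = plate median of compound wells and 100% = probe without SIAE protein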
RBBP9 confirm: confirmation of human RBBP9 inhibitors; 36% of 410 active; shares compounds with RBBP9 inhibitor; inhibition, % at 7.94 µM; recombinant RBBP9, FP-Rh probe fluorescence polarization;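 active means inhibition above the hit cutoff derived for the primary screen, cut at about 15% in these data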;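 further: 0% = RBBP9 with DMSO and 100% = wells lacking RBBP9 protein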
GSTO1 inh conf: confirmation of human GSTO1 inhibitors; shares compounds with GSTO1 inh; 54% of 2,400 active; recombinant GSTO1, probe fluorescence polarization; inhibition, % at 5.96 µM;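 active means inhibition above the primary screen's cutoff, its mean inhibition plus 3 SD, cut at about 35% in these data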;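 further: loss of polarization as inhibitors block binding of rhodamine sulfonate ester activity probe; 0% = GSTO1 with DMSO and 100% = wells lacking GSTO1 enzyme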
* = called active by the depositor; . = no result shown.

SMILES | RBBP9 inhibitor | PAD4 inh | GSTO1 inh | PRMT1 inh | SIAE primary | RBBP9 confirm | others
Cc1c(O)cc2c(c1O)C(=O)CC(c1ccc(O)cc1)O2 (centres undefined) | -5.6 | -0.7 | 50.8* | 2.3 | -1.9 | . | GSTO1 inh conf=10.1
CCN(CC)c1ccc(N2C(=NC(=O)C3CC3)SC3CS(=O)(=O)CC32)cc1 (centres undefined) | . | -0.7 | 1.7 | 2.9 | 1.3 | .
Cc1noc(C)c1S(=O)(=O)Nc1ccc(C(=O)N2CCC(C)CC2)cc1 | 18.2* | -5.8 | -2.7 | . | . | 6.8
CCOC(=O)C1=C(C(=O)OCC)C2N(Cc3ccc(Br)cc3)c3ccccc3[C@@]23C[C@@H](C(=O)OC)N(S(=O)(=O)c2ccc(F)cc2)C3=N1 (some centres undefined) | . | . | . | 1.5 | -2.6 | .
CCC[N+]1(CC#CC(O)(c2ccccc2)C2CCCCC2)CCCCC1 (centres undefined) | 15.1* | 4.8 | -8.5 | 1.4 | -4.0 | 39.2*
Cc1cc(C)n(/N=C\c2c(O)ccc3ccccc23)c(=O)c1C(N)=O | -8.2 | -8.5 | 42.9* | 2.1 | -0.6 | . | GSTO1 inh conf=6.3
CC(=O)c1c(C(C)=O)c(C)n(-c2cccc3cccnc23)c1C | 28.7* | -2.2 | 13.5 | 1.3 | -7.3 | 4.0
Cc1cccc(-c2cc3nc4c(c(N5CCOCC5)n3n2)CCCC4)c1 | 0.6 | -6.7 | -6.2 | 1.7 | -6.3 | .
CC(=O)Nc1sc2c(c1-c1nc3ccccc3s1)CCN(C(C)C)C2 | 2.8 | -0.6 | 5.2 | . | . | .
Cc1ccc(C(=O)C[n+]2cc(-c3ccc(C)cc3)n3c2CCCCC3)cc1 | 21.4* | 1.0 | -5.7 | -0.7 | -3.8 | 2.8
Cc1ccc(NS(=O)(=O)c2cccc(C(=O)NCC(c3cccs3)N3CCOCC3)c2)cc1 (centres undefined) | . | -3.2 | . | 5.2 | -0.1 | .
NC(N)=N/N=C/c1ccc2cccc(OCc3ccccc3)c2n1 | 0.0 | -6.7 | -4.2 | -0.7 | -0.5 | .
CC1(C)NC(=O)NC2(C)NC(=O)NC(C)(C)C12 (centres undefined) | 20.2* | -0.7 | -1.2 | 0.0 | -5.4 | 10.8
COc1ccc(-c2cc(O)cc(O)c2)cc1 | 34.8* | 3.4 | 9.4 | 2.0 | 2.2 | 4.9
CCN(CC)C(=O)c1cc([N+](=O)[O-])cc2c1-c1ccc([N+](=O)[O-])cc1C2=C(C#N)C#N | -3.4 | -2.9 | 38.0* | 2.6 | 15.6 | . | GSTO1 inh conf=24.8
Cc1ccc(C)n1-c1ccc(N2CCOCC2)c([N+](=O)[O-])c1 | 15.8* | 3.5 | 9.2 | -0.6 | 8.2 | 9.1
COc1cccc(Cn2c(N)c(C#N)c3nc4ccccc4nc32)c1OC | 1.9 | -12.1 | 40.8* | 1.2 | -1.2 | . | GSTO1 inh conf=-2.3
CSc1ccc(CN2C(=O)C(C)ON=C2c2ccccc2F)cc1 (centres undefined) | . | . | . | 2.8 | 9.0 | .
CC(C)C(NC(=O)c1ccc(Cl)cc1Cl)C(=O)NCCc1ccccn1 (centres undefined) | . | . | . | 6.8 | 5.2 | .
O=C(C1CC1)N1CCN(c2ccc([N+](=O)[O-])cc2)CC1 | . | 1.6 | 15.5 | -1.5 | 1.6 | .
Cc1cc(Oc2ccc(OCC(N)=O)nn2)nc(Cl)n1 | -6.0 | -1.7 | -3.8 | -7.7 | -2.3 | .
Cc1sc(NC(=O)c2ccco2)c(C(Nc2ccccn2)c2ccccc2)c1C (centres undefined) | 21.1* | -5.2 | 6.1 | -4.1 | -1.5 | -2.3
O=Cc1ccc(-c2cccc(C(=O)O)c2)o1 | -2.5 | 3.2 | -3.9 | 6.7 | -5.9 | .
Oc1ccc(O)c(-c2cnns2)c1 | 17.8* | 0.0 | 88.9* | 15.1 | 4.3 | 55.2* | GSTO1 inh conf=-5.2
CCN(CC)C(=O)C(=O)c1cccn1-c1ccccc1C#N | 20.7* | 1.9 | 6.0 | -2.2 | 7.4 | 7.1
O=[N+]([O-])c1ccccc1S(=O)(=O)NC1CC2CCC1C2 (centres undefined) | . | 0.5 | 3.7 | 8.4 | -4.7 | .
NS(=O)(=O)c1ccc(NC(=S)N2CCN(S(=O)(=O)c3ccc(F)cc3)CC2)cc1 | -4.7 | -3.3 | 5.7 | 0.3 | 3.9 | .
O=C(CSc1nc(-c2ccccc2)cc(=O)[nH]1)N1CCc2ccccc21 | 15.8* | -1.2 | -5.5 | -2.0 | 4.3 | 0.2
CC1=NNC(=O)C1C(c1ccc(Cl)cc1)C(C#N)C#N (centres undefined) | 21.8* | -5.2 | -0.6 | 0.5 | 0.3 | -0.7
COC(=O)C(Cc1c[nH]c2ccccc12)NC(=O)c1cccs1 (centres undefined) | -0.2 | 9.0 | 17.7 | -0.8 | 0.8 | .
